Assay results taken from PubChem BioAssay.
Records with an inconclusive call do not appear. The source made the active and inactive calls.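 The calls were made as follows, unless noted: active = RAM network inhibition above 8.4% in each of two replicates, 3 SD over the compound average; inconclusive = above 8.4% inhibition in only one replicate; inactive = 8.4% inhibition or less in each replicate.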

Columns and labels:
[1] = OD615 S. cerevisiae growth inhibition, permissive medium, pilot counter-assay, permissive growth control for S. cerevisiae lifespan shortening project (AID 705;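 active = growth inhibition above 25% in both replicates, a cutoff set 3 SD above the mean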); conditions: OD615, 24 h, at 10 µM, active compounds read high
In short: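 Material: engineered DeaD yeast; Compound: one dose 10 µM, DMSO 0.25% final; Detection: absorbance (optical density) at 615 nm; Buffer or medium: permissive raffinose/galactose medium; Timing: 24 h exposure, 30 °C.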

[2] = Restrictive medium S. cerevisiae growth inhibition, OD615, pilot screen of yeast lifespan reduction project, restrictive growth control (AID 706;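 active = growth inhibition above a set limit, 3 SD over mean compound inhibition, in both replicates, cut at about 43% in these data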;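 also: modified DeaD lifespan yeast strain shifted to restrictive glucose medium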); conditions: OD615, 48 h, at 10 µM, active compounds read high
In short: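 Buffer or medium: restrictive glucose medium (CSMM-D); test system: modified S. cerevisiae; doses: single dose of 10 µM compound final, 0.25% DMSO; schedule: 48 h compound exposure at 30 °C; detection: absorbance (optical density) measured at 615 nm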

[3] = viability gain of MRP-1-high H69AR cells under doxorubicin, pilot screen, MRP-1 activator project, CellTiter-Glo, duplicate (AID 807;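 active = viability increase at or above a cutoff of the median across tested compounds plus 3 SD, cut at about 8.5% in these data, passing the limit was not always enough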;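 also: compound pretreatment 18-22 h then 72 h combined with doxorubicin; 0% = doxorubicin alone and 100% = vehicle without doxorubicin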); conditions: H69AR viability with doxorubicin, CellTiter-Glo luminescence; at 10 µM; active compounds read high
[4] = growth suppression of beta-catenin knockout HCT116, pilot screen, human colon tumor cells (AID 823;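 active = cell viability at or below a set limit in both duplicate runs, the limit being the all-compound median minus 4 SD, cut at about 23% in these data, passing the limit was not always enough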;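 also: 0% = wells killed by 20 µM Hyamine and 100% = untreated DMSO cell wells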); conditions: CellTiter-Glo, 60 h, at 10 µM, active compounds read low
[5] = growth suppression of PTEN-deleted HCT116, pilot screen, cell-based, HCT116 clonal line, CellTiter-Glo (AID 824;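 active = viability at or below 27.92% in each of two runs, the all-compound median minus 4 SD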;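 also: 0% = 20 µM Hyamine control and 100% = vehicle cell control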); conditions: 60 h, at 10 µM, active compounds read low
[6] = inhibitors of the yeast RAM network, pilot screen, dse1pr::URA3 reporter, 5-FOA selection (AID 869;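 active = inhibition over a set limit, the all-compound mean plus 3 SD, in both replicate runs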;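 also: 0% = DMSO wells with no growth and 100% = 10 µM 1-NA-PP1 with full growth; RAM network block rescues cells from 5-FOA so hits raise OD615 growth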); conditions: S. cerevisiae dse1pr::URA3 5-FOA growth, OD615, 2 d; at 10 µM; active compounds read high; strain carries analog-sensitive mutant Cbk1 kinase
[7] = RAM signaling pathway blockade in yeast – S. cerevisiae, Pdr1DBD-CYC8 efflux-inhibited sensitized strain, primary screen (AID 1298);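 also: 0% = DMSO untreated cells without growth and 100% = 10 µM 1-NA-PP1 full growth; higher means more yeast growth rescued from 5-FOA killing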; conditions: S. cerevisiae cbk1-as DSE1-URA3 strain, 5-FOA growth OD615, 2 d; at 50 µM; active compounds read high

COc1ccc2nc(NC(=O)C3CCCN3S(=O)(=O)c3ccc(C)cc3)sc2c1 (configuration not stated)
inactive: growth inhibition [1] -6.88% | growth inhibition [2] -4% | viability increase [3] -1.48% | viability [4] 69.3% | viability [5] 72% | inhibition [6] 1.23% | RAM network inhibition [7] 6.79%

COc1cccc(NC(=O)c2nnn(CCc3ccccc3)c2N)c1
inactive: growth inhibition [1] -1.48% | growth inhibition [2] 0.3% | viability increase [3] -6.11% | viability [4] 65.9% | viability [5] 50.7% | inhibition [6] 2.52% | RAM network inhibition [7] 0.72%

CC(C)Cc1nnc(NC(=O)CCN2C(=O)c3ccccc3C2=O)s1
inactive: growth inhibition [1] 5.23% | growth inhibition [2] 16% | viability increase [3] 0.42% | viability [4] 106% | viability [5] 98.4% | inhibition [6] 1.21% | RAM network inhibition [7] 9.47%

O=C(NC1CCCCC1)N1CCCCCC1
inactive: growth inhibition [1] 1.12% | growth inhibition [2] -18% | viability increase [3] -0.52% | viability [4] 96.6% | viability [5] 97.5% | inhibition [6] 0.64% | RAM network inhibition [7] 3.56%

O=C(Cn1cc2c(n1)CCCC2)N1CCc2ccccc21
inactive: growth inhibition [1] -7.55% | growth inhibition [2] 9.02% | viability increase [3] -2.04% | viability [4] 66% | viability [5] 77.4% | inhibition [6] 2.28% | RAM network inhibition [7] -1.03%

COc1cccc(N(CC(=O)Nc2cccc(F)c2)S(C)(=O)=O)c1
inactive: growth inhibition [1] -5.09% | growth inhibition [2] -12.3% | viability increase [3] -1.38% | viability [4] 91.1% | viability [5] 97.5% | inhibition [6] 0.965% | RAM network inhibition [7] 3.51%

CCN(CC)S(=O)(=O)c1ccc(Cl)c(C(=O)NC2CCCC2)c1
inactive: growth inhibition [1] -6.5% | growth inhibition [2] -7.35% | viability increase [3] 0.17% | viability [4] 92.9% | viability [5] 97.1% | inhibition [6] 0.145% | RAM network inhibition [7] 3.38%

N#CCc1ccc(NS(=O)(=O)c2ccc(N3CCCC3=O)cc2)cc1
inactive: growth inhibition [1] -10.7% | growth inhibition [2] -7.71% | viability increase [3] -0.69% | viability [4] 89.8% | viability [5] 88% | inhibition [6] 2.58% | RAM network inhibition [7] 0.32%

O=C(Nc1ccccc1Oc1ccccc1)C1CC1
inactive: growth inhibition [1] -13.6% | growth inhibition [2] 3.26% | viability increase [3] -2.26% | viability [4] 89.5% | viability [5] 93.1% | inhibition [6] 0.595% | RAM network inhibition [7] 3.21%

COCCNC(=O)CN(c1ccc(C)cc1)S(=O)(=O)c1ccc(SC)cc1
inactive: growth inhibition [1] -10.6% | growth inhibition [2] -12.2% | viability increase [3] -0.9% | viability [4] 96.2% | viability [5] 84.2% | inhibition [6] 0.71% | RAM network inhibition [7] 5.17%

CCCCOc1ccccc1C1C(C(=O)OC)=CN(CC)C=C1C(=O)OC
inactive: growth inhibition [1] -6.49% | growth inhibition [2] 0.595% | viability increase [3] -5.35% | viability [4] 73.8% | viability [5] 70.9% | inhibition [6] 3.23% | RAM network inhibition [7] 6.73%

CCCOC(=O)C1=C(C)NC2=C(C(=O)CC(C)(C)C2)C1c1ccc(N(C)C)cc1 (configuration not stated)
inactive: growth inhibition [1] -2.65% | growth inhibition [2] 0.07% | viability increase [3] -2.59% | viability [4] 90.8% | viability [5] 80.9% | inhibition [6] -0.505% | RAM network inhibition [7] 6.21%

CCOC(=O)Cn1c(=O)oc2cc(S(=O)(=O)N3CCCC(C(=O)OCC)C3)ccc21 (configuration not stated)
inactive: growth inhibition [1] -2.33% | growth inhibition [2] -20.5% | viability increase [3] -1.74% | viability [4] 95.4% | viability [5] 90.7% | inhibition [6] 0.87% | RAM network inhibition [7] 1.99%

C=CCc1cccc2cc(C(=O)N(C)C)c(=O)oc12
inactive: growth inhibition [1] -7.92% | growth inhibition [2] -6.08% | viability increase [3] -1.06% | viability [4] 105% | viability [5] 93.8% | inhibition [6] 1.53% | RAM network inhibition [7] 2.04%

Cc1ccc(-c2nnc(N3CCCCC3)c3ccccc23)cc1S(=O)(=O)N1CCN(C)CC1
inactive: growth inhibition [1] -1.95% | growth inhibition [2] -1.92% | viability increase [3] -5.28% | viability [4] 48% | viability [5] 60.2% | inhibition [6] 0.285% | RAM network inhibition [7] -2.14%

COc1cc(OC)cc(-c2cc(NC(C)=O)n[nH]2)c1
inactive: growth inhibition [1] -4.33% | growth inhibition [2] 6.38% | viability increase [3] -3.17% | viability [4] 90.8% | viability [5] 91.3% | inhibition [6] 0.965% | RAM network inhibition [7] 4.1%

O=c1[nH]c2c(s1)C=Nc1ccccc1N2
inactive: growth inhibition [1] -5.34% | growth inhibition [2] 3.4% | viability increase [3] -2.29% | viability [4] 89.9% | viability [5] 91.6% | inhibition [6] 1.6% | RAM network inhibition [7] 0.32%

CC1(C)CC(=O)C=C(NCCN2CCN(C(=O)Nc3ccc(Cl)cc3)CC2)C1
inactive: growth inhibition [1] -1.03% | growth inhibition [2] 5.34% | viability increase [3] 1.25% | viability [4] 99.2% | viability [5] 101% | inhibition [6] 1.35% | RAM network inhibition [7] 4.07%

Cc1ccc(C)c(N2CCN(C(=O)CCc3nc4ccccc4[nH]3)CC2)c1
inactive: growth inhibition [1] 6.2% | growth inhibition [2] 7.36% | viability increase [3] 1.46% | viability [4] 80.9% | viability [5] 90.4% | inhibition [6] -0.165% | RAM network inhibition [7] -0.77%

C=CCOc1cccc(C2c3c(oc4ccc(F)cc4c3=O)C(=O)N2CCCN2CCOCC2)c1 (configuration not stated)
inactive: growth inhibition [1] -4.2% | growth inhibition [2] 2.91% | viability increase [3] -5.54% | viability [4] 93% | viability [5] 93.5% | inhibition [6] -0.045% | RAM network inhibition [7] 1.42%

COc1ccc(Nc2cc(C)nc3nc(C)nn23)c(OC)c1
inactive: growth inhibition [1] -2.91% | growth inhibition [2] 4.67% | viability increase [3] -1.65% | viability [4] 109% | viability [5] 106% | inhibition [6] 0.83% | RAM network inhibition [7] 0.32%

CN1CCN(C(=O)C2CCC(CNS(=O)(=O)c3cccc4cccnc34)CC2)CC1 (configuration not stated)
inactive: growth inhibition [1] 4.4% | growth inhibition [2] 2.39% | viability increase [3] -0.86% | viability [4] 99% | viability [5] 100% | inhibition [6] 1.58% | RAM network inhibition [7] 0.46%

CCN1CCN(CC(=O)NC2CCCC2)C(=O)C1=O
inactive: growth inhibition [1] 5.56% | growth inhibition [2] -5% | viability increase [3] 0.46% | viability [4] 114% | viability [5] 94.9% | inhibition [6] 1.52% | RAM network inhibition [7] 1.79%

Cn1c(Cn2c(=O)sc3ccccc32)nnc1SCC(=O)Nc1cccc(F)c1
inactive: growth inhibition [1] -12% | growth inhibition [2] -5.46% | viability increase [3] -2.58% | viability [4] 97.3% | viability [5] 93.4% | inhibition [6] 1.9% | RAM network inhibition [7] 1.86%

CCN1C(=O)CC(N2CCN(c3ccc(Cl)cc3)CC2)C1=O (configuration not stated)
inactive: growth inhibition [1] -18.6% | growth inhibition [2] -7.02% | viability increase [3] 1.46% | viability [4] 98% | viability [5] 94.6% | inhibition [6] 1.04% | RAM network inhibition [7] 4.19%

COCCn1c(=O)[nH]c2cc(C(=O)NC3CCCCCC3)ccc2c1=O
inactive: growth inhibition [1] -17.4% | growth inhibition [2] -10.9% | viability increase [3] -3.33% | viability [4] 93.7% | viability [5] 87.6% | RAM network inhibition [7] 4.43%
active: inhibition [6] 6.66%

COCCN1C=C(C(=O)OC)C(c2ccc3c(c2)OCO3)C(C(=O)OC)=C1
inactive: growth inhibition [1] -9.64% | growth inhibition [2] 1.92% | viability increase [3] 2.8% | viability [4] 97.9% | viability [5] 102% | inhibition [6] -0.19% | RAM network inhibition [7] 3.59%

CC(CN(C)Cc1ccccc1)OC(=O)C1COc2ccccc2O1 (configuration not stated)
inactive: growth inhibition [1] -9.66% | growth inhibition [2] 6.59% | viability increase [3] 0.39% | viability [4] 101% | viability [5] 102% | inhibition [6] 1.3% | RAM network inhibition [7] 2.25%

CCOC(=O)c1sc(NC(=O)c2ccco2)nc1C
inactive: growth inhibition [1] -9.56% | growth inhibition [2] -2.94% | viability increase [3] -1.31% | viability [4] 94.5% | viability [5] 91.8% | inhibition [6] 1.66% | RAM network inhibition [7] 3.98%

Cc1nn(Cc2c(Cl)cccc2Cl)c(C)c1NC(=O)c1cc(C(C)C)on1
inactive: growth inhibition [1] -10.6% | growth inhibition [2] 0.6% | viability increase [3] -1.33% | viability [4] 74.2% | viability [5] 62.9% | inhibition [6] 2.81% | RAM network inhibition [7] 2.56%

COC(=O)C1(C)Nc2ccccc2C(=O)N1c1ccccc1OC (configuration not stated)
inactive: growth inhibition [1] -17% | growth inhibition [2] -23.6% | viability increase [3] -0.77% | viability [4] 103% | viability [5] 88.5% | inhibition [6] 1.97% | RAM network inhibition [7] 5.8%

CC(C)CNS(=O)(=O)c1ccc(S(=O)(=O)N2CCN(CCC#N)CC2)cc1
inactive: growth inhibition [1] -11.7% | growth inhibition [2] -4.15% | viability increase [3] -0.2% | viability [4] 99.6% | viability [5] 103% | inhibition [6] 0.85% | RAM network inhibition [7] -0.19%

CCOC(=O)C1CCN(C(=O)CN(c2ccc(OC)c(OC)c2)S(=O)(=O)c2ccccc2)CC1
inactive: growth inhibition [1] -2.99% | growth inhibition [2] -7.61% | viability increase [3] 0.05% | viability [4] 104% | viability [5] 94.6% | inhibition [6] 1.19% | RAM network inhibition [7] 6.25%

COc1ccc(/C(N)=C/C(=O)C(C)(C)C)cc1
inactive: growth inhibition [1] -14.2% | growth inhibition [2] -11.6% | viability increase [3] 0.55% | viability [4] 96.1% | viability [5] 98.2% | inhibition [6] 2.5% | RAM network inhibition [7] 4.84%

CC(C)(C)NC(=O)CSc1nccn1Cc1ccccc1
inactive: growth inhibition [1] -11.7% | growth inhibition [2] -5.1% | viability increase [3] -1.52% | viability [4] 95.9% | viability [5] 93% | inhibition [6] 1.66% | RAM network inhibition [7] 4.82%

CC1CCCC(C)N1CCCNC(=O)c1cc2c(=O)n(C)c3ccccc3c2n1C (configuration not stated)
inactive: growth inhibition [1] -11.5% | growth inhibition [2] -10.6% | viability increase [3] -6.03% | viability [4] 68.9% | viability [5] 71.5% | inhibition [6] -0.625% | RAM network inhibition [7] 2.26%
